Results reported in publication PMC5966832 (Environmental science & technology, 2018).

What was measured:
[1] = system: human liver microsomes; assay: Atropselective; assay type: in vitro ADME; details: for EF of the OH-PCB metabolite before racemization: representative extract, 15 min incubation, 50 μM PCB 91, HLMs from donor H5
How it was run: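 Racemic PCB 91 at 50 μM was incubated 15 min at 37 °C with 0.1 mg/mL microsomes and 1 mM NADPH, in triplicate. Depletion runs used 5 or 50 μM, 120 min, 0.5 mg/mL protein and 0.5 mM NADPH. Metabolites were methylated with diazomethane. GC-μECD used a ChiralDex B-DM column (135 °C) for PCB 91, 5-91 and 4-91, and a G-TA column (140 °C) for 3-100. EF = E1/(E1+E2) by drop valley; mean ± SD.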

[2] = system: human liver microsomes; assay type: in vitro ADME; details: for Difference in rate of metabolite formation, donor H1 vs. donor H5: individual donor HLM preparations
How it was run: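 Pooled HLMs (50 donors, mixed gender) or female single-donor HLMs (H1–H5, age 20–58) were used. Buffer was 0.1 M phosphate pH 7.4 with 3 mM MgCl2. Pre-incubated 5 min at 37 °C, then started with substrate in DMSO (≤0.5% of volume), in triplicate. Stopped with ice-cold 0.5 M NaOH and heated 110 °C for 10 min. Extracts were methylated and run on GC-μECD against PCB 204 using relative response factors. Rates adjusted per nmol P450 or per mg protein.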

[3] = assay type: physicochemical; details: extract heated at 300 °C for 2 h; for EF of the OH-PCB metabolite after racemization: 15 min incubation, donor H5
How it was run: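 Representative hexane extracts were placed in amber ampules and heated at 300 °C. One came from a pooled-HLM incubation; the other from a 50 μM PCB 91 incubation with donor H5 microsomes. Both were re-run by enantioselective GC-μECD, ChiralDex B-DM or G-TA column according to analyte. EF = E1/(E1+E2), drop valley method.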

[4] = system: rat liver microsomes; details: E2-PCB 91 enriched; cited from earlier work
[5] = system: recombinant rat CYP2B1; details: E2-PCB 91 enriched; cited from earlier work

Compound	EF of the OH-PCB metabolite before racemization [1]	Difference in rate of metabolite formation, donor H1 vs. donor H5 [2]	EF of the OH-PCB metabolite after racemization [3]	EF of PCB 91 in incubations with rat liver microsomes [4]	EF of PCB 91, all other incubations ([1]; high concentrations of racemic PCB 91)	PCB 91 added to the incubation converted to OH-PCB metabolites ([2]; 50 μM PCB 91, 0.1 mg/mL HLMs, 1 mM NADPH, 5 or 15 min, 37 °C)	EF of PCB 91 in incubations with recombinant rat CYP2B1 [5]	EF of PCB 91 after racemization ([3]; 2 h incubation, 5 μM PCB 91, pHLMs)
Oc1cc(Cl)c(-c2ccc(Cl)cc2Cl)c(Cl)c1Cl [4-91, 2,2′,3,4′,6-pentachlorobiphenyl-4-ol]	0.85	5.4 fold	0.51	–	–	–	–	–
Clc1ccc(-c2c(Cl)ccc(Cl)c2Cl)c(Cl)c1 [PCB 91, 2,2′,3,4′,6-pentachlorobiphenyl]	–	–	–	0.43	near racemic	≤ 2%	0.45	0.50
Oc1cc(Cl)c(Cl)c(-c2ccc(Cl)cc2Cl)c1Cl [5-91, 2,2′,3,4′,6-pentachlorobiphenyl-5-ol]	0.43	19 fold	0.49	–	–	–	–	–
Oc1c(Cl)cc(Cl)c(-c2ccc(Cl)cc2Cl)c1Cl [3-100, 2,2′,4,4′,6-pentachlorobiphenyl-3-ol]	0.87	2.6 fold	0.46	–	–	–	–	–
